ChEMBL document CHEMBL5705898 (Proc Natl Acad Sci U S A, 2014)

How the values were obtained:
[1] = target: Interstitial collagenase (Homo sapiens) (UniProt P03956); assay: Inhibition of human MMP-1 at 10 uM relative to control
Homo sapiens [2] = species on record: Homo sapiens; assay: Inhibition of human NOP(ORL1) at 10 uM relative to control
[3] = target: Corticotropin-releasing factor receptor 1 (Homo sapiens) (UniProt P34998); assay: Inhibition of human CRF1 receptor at 10 uM relative to control
[4] = target: Tyrosine-protein kinase Lyn (Homo sapiens) (UniProt P07948); assay: Inhibition of human Lyn A kinase at 10 uM relative to control
[5] = target: 5-hydroxytryptamine receptor 4 (Homo sapiens) (UniProt Q13639); assay: Inhibition of human 5-HT4e receptor at 10 uM relative to control
[6] = target: Insulin receptor (Homo sapiens) (UniProt P06213); assay: Inhibition of human IRK (InsR) at 10 uM relative to control
[7] = target: Nitric oxide synthase, inducible (Homo sapiens) (UniProt P35228); assay: Inhibition of inducible NOS (unknown origin) at 10 uM relative to control
[8] = target: Alpha-2A adrenergic receptor (Homo sapiens) (UniProt P08913); assay: Inhibition of human alpha 2A receptor at 10 uM relative to control
[9] = target: Melanocyte-stimulating hormone receptor (Homo sapiens) (UniProt Q01726); assay: Inhibition of MC1 receptor (unknown origin) at 10 uM relative to control
[10] = target: Kappa-type opioid receptor (Homo sapiens, UniProt P41145); assay: Inhibition of human kappa opioid receptor
[11] = target: 5-hydroxytryptamine receptor 1A (Homo sapiens) (UniProt P08908); assay: Inhibition of human 5-HT1A receptor at 10 uM relative to control
[12] = target: Estrogen receptor (Homo sapiens) (UniProt P03372); assay: Inhibition of human ERalpha at 10 uM relative to control
[13] = target: Cysteinyl leukotriene receptor 1 (Homo sapiens) (UniProt Q9Y271); assay: Inhibition of human CysLT1 at 10 uM relative to control
[14] = target: Prostaglandin G/H synthase 2 (Homo sapiens) (UniProt P35354); assay: Inhibition of human COX2 at 10 uM relative to control
[15] = target: Histone-lysine N-methyltransferase SETD7 (Homo sapiens) (UniProt Q8WTS6); conditions: HEK293, dose 10.0 µM
[16] = target: D(1A) dopamine receptor (Homo sapiens) (UniProt P21728); assay: Inhibition of human D1 receptor at 10 uM relative to control
Homo sapiens [17] = species on record: Homo sapiens; assay: Inhibition of central BZD receptor (unknown origin) at 10 uM relative to control
[18] = target: Endothelin-1 receptor (Homo sapiens) (UniProt P25101); assay: Inhibition of human ETA receptor at 10 uM relative to control
[19] = target: Vasopressin V1a receptor (Homo sapiens) (UniProt P37288); assay: Inhibition of human V1a at 10 uM relative to control
[20] = Lipophilicity, logD of compound at pH 7.4; format: physicochemical; conditions: buffer
[21] = target: Glutamate [NMDA] receptor (Homo sapiens) (UniProt Q05586+Q12879+Q13224+O15399+O60391+Q14957+Q8TCU5); assay: Inhibition of NMDA receptor (unknown origin) at 10 uM relative to control; format: protein-complex assay
[22] = target: Mitogen-activated protein kinase 14 (Homo sapiens) (UniProt Q16539); assay: Inhibition of human P38alpha kinase at 10 uM relative to control
[23] = target: Type-2 angiotensin II receptor (Homo sapiens) (UniProt P50052); assay: Inhibition of human AT2 receptor at 10 uM relative to control
Homo sapiens [24] = species on record: Homo sapiens; assay: Inhibition of Na+/K+ ATPase (unknown origin) at 10 uM relative to control
Homo sapiens [25] = species on record: Homo sapiens; assay: Inhibition of strychnine-insensitive glycine receptor (unknown origin) at 10 uM relative to control
[26] = target: Glucocorticoid receptor (Homo sapiens) (UniProt P04150); assay: Inhibition of human GR at 10 uM relative to control
[27] = target: Bombesin receptor subtype-3 (Homo sapiens) (UniProt P32247); assay: Inhibition of human BB3 receptor at 10 uM relative to control
[28] = target: 5-hydroxytryptamine receptor 2B (Homo sapiens) (UniProt P41595); assay: Inhibition of human 5-HT2B receptor at 10 uM relative to control
[29] = target: Substance-P receptor (Homo sapiens) (UniProt P25103); assay: Inhibition of human NK1 receptor at 10 uM relative to control
Motilin receptor = Motilin receptor (Homo sapiens, UniProt O43193); assay: Inhibition of human motilin receptor
Homo sapiens [30] = species on record: Homo sapiens; assay: Inhibition of human sigma receptor at 10 uM relative to control
[31] = target: Type-1 angiotensin II receptor (Homo sapiens) (UniProt P30556); assay: Inhibition of human AT1 receptor at 10 uM relative to control
[32] = target: xanthine oxidase (Xanthine dehydrogenase/oxidase) (Homo sapiens, UniProt P47989); assay: Inhibition of xanthine oxidase (unknown origin) at 10 uM relative to control
[33] = target: Apelin receptor (Homo sapiens) (UniProt P35414); assay: Inhibition of human APJ at 10 uM relative to control
[34] = target: Alpha-2C adrenergic receptor (Homo sapiens) (UniProt P18825); assay: Inhibition of human alpha 2C receptor at 10 uM relative to control
Homo sapiens [35] = species on record: Homo sapiens; assay: Inhibition of PDE6 (unknown origin) at 10 uM relative to control
[36] = Inhibition of SETD7 D256A mutant (unknown origin) using biotinylated H3 (1-25) peptide as substrate incubated for 1 hrs in presence of 3H-SAM by radioactivity based assay; design: species or system Homo sapiens
How it was run: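 Scintillation proximity assay on recombinant E. coli-expressed human SETD7(1–366) mutant forms. Read-out was incorporation of the ³H-methyl group from ³H-SAM into histone H3(1–25) peptide, with 2 µM SAM, 2 µM H3(1–25) and 2 nM enzyme. IC50 is given as the mean ± SD of triplicate runs.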

[37] = target: Androgen receptor (Homo sapiens) (UniProt P10275); assay: Inhibition of human AR at 10 uM relative to control
[38] = target: Bombesin receptor subtype-3 (Homo sapiens, UniProt P32247); assay: Inhibition of human BB3 receptor
[39] = target: 3',5'-cyclic-AMP phosphodiesterase 4D (Homo sapiens) (UniProt Q08499); assay: Inhibition of human PDE4D2 at 10 uM relative to control

Chain of D(1A) dopamine receptor (Homo sapiens) (P21728 whole entry): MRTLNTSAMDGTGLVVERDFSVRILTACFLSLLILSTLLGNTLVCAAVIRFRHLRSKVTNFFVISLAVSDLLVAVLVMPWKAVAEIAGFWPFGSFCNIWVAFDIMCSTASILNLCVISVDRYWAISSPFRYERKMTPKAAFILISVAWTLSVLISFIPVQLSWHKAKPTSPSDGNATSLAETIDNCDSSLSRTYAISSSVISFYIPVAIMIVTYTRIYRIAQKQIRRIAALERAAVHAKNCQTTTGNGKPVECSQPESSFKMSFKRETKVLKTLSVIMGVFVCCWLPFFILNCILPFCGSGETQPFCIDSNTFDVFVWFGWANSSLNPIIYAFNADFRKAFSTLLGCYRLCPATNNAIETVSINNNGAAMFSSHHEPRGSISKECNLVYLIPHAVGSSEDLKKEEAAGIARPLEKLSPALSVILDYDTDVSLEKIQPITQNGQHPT
Chain of Insulin receptor (Homo sapiens) (P06213 28-758 limits assumed): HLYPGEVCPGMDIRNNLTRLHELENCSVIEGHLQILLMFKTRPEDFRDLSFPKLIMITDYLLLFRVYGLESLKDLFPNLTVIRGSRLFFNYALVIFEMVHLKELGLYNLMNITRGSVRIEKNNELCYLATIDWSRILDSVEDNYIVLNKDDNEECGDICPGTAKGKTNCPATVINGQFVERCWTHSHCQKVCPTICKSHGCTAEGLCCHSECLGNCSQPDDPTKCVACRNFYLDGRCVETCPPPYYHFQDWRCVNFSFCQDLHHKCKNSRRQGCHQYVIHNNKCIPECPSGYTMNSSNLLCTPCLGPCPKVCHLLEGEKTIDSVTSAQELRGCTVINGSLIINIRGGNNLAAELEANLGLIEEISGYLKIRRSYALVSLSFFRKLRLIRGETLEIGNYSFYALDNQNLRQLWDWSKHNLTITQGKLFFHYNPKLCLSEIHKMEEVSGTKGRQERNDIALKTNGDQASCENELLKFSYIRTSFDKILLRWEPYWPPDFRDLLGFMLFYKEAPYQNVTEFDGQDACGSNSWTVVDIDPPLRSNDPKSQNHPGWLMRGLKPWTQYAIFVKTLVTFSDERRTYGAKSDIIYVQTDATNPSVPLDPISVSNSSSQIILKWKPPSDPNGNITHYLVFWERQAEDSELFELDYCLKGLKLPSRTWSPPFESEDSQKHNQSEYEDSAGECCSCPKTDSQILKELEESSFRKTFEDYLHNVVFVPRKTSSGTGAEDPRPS
Chain of Insulin receptor (Homo sapiens) (P06213 763-1382 limits assumed): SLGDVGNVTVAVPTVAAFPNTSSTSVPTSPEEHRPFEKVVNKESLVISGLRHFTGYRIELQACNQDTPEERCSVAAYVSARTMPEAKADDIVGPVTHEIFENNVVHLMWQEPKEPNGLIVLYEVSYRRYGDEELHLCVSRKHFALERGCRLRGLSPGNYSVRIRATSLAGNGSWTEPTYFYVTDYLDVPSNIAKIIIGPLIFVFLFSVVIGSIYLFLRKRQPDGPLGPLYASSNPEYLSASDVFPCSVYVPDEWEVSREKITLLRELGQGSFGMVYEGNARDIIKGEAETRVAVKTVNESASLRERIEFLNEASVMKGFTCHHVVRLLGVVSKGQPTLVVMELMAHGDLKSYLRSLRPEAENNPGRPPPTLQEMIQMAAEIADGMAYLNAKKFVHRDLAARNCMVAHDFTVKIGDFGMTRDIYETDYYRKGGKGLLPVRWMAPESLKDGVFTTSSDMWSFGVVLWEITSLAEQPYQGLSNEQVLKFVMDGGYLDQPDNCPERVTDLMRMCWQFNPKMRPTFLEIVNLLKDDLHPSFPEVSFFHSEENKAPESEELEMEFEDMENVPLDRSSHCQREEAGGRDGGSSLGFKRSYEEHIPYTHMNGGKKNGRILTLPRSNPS
Chain of 5-hydroxytryptamine receptor 2B (Homo sapiens) (P41595 whole entry): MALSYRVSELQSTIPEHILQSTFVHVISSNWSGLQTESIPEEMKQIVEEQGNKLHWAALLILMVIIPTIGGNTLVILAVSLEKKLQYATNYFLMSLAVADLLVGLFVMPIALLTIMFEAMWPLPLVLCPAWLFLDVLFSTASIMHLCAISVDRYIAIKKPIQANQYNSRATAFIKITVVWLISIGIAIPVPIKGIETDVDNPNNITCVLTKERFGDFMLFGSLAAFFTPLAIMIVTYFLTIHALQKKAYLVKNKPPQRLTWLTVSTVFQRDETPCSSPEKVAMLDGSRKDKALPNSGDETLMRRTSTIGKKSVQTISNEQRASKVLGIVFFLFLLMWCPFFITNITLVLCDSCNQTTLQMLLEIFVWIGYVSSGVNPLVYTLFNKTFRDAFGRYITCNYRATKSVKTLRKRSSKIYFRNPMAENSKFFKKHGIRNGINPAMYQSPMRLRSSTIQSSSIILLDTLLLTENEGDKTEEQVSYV
Chain of Glucocorticoid receptor (Homo sapiens) (P04150 whole entry): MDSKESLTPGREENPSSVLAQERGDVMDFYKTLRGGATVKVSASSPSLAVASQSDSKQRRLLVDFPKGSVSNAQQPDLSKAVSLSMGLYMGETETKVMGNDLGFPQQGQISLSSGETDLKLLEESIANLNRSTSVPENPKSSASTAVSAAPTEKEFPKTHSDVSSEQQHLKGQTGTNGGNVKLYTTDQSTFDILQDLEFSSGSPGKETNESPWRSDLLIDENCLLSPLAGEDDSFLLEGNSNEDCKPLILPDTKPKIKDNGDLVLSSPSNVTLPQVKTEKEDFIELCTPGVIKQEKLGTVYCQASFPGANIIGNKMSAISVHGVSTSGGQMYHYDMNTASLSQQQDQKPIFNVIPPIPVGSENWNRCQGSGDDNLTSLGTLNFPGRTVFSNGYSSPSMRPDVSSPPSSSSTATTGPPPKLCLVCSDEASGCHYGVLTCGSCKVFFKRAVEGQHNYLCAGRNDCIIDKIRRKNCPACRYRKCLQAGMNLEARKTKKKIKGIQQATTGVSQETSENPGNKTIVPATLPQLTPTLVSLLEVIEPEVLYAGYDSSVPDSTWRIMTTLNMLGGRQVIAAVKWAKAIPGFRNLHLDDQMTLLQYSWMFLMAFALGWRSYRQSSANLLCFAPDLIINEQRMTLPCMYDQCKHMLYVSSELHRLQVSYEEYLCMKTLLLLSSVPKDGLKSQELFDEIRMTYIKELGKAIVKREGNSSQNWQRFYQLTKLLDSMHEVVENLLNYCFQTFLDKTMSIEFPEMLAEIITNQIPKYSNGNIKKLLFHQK
Chain of Mitogen-activated protein kinase 14 (Homo sapiens) (Q16539 whole entry): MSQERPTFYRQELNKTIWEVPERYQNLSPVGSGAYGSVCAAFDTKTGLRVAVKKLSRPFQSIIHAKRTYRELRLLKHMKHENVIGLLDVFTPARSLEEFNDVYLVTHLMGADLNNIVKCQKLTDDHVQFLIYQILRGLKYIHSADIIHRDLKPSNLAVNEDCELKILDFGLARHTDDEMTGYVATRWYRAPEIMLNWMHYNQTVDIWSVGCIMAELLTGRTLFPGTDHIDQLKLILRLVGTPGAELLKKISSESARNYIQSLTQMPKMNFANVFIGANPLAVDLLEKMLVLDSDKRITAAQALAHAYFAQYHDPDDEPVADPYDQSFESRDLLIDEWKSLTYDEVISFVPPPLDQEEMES
Chain of Type-1 angiotensin II receptor (Homo sapiens) (P30556 whole entry): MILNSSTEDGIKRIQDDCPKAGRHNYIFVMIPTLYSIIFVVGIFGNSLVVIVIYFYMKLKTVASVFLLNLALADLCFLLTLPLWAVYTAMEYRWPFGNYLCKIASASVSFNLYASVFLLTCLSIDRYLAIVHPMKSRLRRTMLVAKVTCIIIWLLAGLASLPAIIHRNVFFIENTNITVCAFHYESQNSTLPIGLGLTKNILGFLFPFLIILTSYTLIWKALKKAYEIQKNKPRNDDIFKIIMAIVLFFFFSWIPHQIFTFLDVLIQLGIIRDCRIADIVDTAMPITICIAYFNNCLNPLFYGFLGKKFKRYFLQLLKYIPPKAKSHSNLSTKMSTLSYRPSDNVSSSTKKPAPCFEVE
Chain of Corticotropin-releasing factor receptor 1 (Homo sapiens) (P34998 whole entry): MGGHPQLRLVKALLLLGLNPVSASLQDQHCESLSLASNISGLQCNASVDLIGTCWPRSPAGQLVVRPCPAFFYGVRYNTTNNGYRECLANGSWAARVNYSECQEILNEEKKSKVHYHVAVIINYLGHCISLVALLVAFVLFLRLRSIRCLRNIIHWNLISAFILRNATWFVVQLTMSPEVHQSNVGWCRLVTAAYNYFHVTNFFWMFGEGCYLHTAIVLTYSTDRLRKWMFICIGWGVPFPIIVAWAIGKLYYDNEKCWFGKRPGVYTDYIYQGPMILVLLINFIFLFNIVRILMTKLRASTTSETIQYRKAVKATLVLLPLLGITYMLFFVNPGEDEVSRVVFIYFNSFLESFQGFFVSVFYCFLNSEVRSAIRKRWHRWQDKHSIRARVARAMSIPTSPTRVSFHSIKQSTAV
Chain of Cysteinyl leukotriene receptor 1 (Homo sapiens) (Q9Y271 whole entry): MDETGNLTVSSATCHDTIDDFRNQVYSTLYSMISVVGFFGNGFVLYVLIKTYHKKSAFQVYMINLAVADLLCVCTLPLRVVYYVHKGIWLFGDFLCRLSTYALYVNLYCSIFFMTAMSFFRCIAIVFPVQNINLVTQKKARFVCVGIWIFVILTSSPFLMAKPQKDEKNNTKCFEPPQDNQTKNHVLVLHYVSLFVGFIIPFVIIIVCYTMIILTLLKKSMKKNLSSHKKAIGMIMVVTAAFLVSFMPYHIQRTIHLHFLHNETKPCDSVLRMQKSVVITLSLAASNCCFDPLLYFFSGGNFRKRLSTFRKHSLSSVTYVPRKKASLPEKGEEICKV
Chain of Apelin receptor (Homo sapiens) (P35414 whole entry): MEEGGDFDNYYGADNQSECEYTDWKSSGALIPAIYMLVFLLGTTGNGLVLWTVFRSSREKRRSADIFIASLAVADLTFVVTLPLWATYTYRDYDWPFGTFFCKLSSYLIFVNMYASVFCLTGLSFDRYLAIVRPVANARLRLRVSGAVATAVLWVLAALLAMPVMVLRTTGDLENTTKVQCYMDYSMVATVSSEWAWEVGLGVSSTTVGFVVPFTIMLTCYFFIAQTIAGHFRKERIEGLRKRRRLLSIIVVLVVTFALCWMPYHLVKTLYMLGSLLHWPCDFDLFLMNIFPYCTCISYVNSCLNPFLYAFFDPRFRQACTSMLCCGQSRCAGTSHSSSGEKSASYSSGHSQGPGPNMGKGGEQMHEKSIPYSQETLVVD

SMILES: O=C([C@@H](Cc1cccc(C(F)(F)F)c1)NS(=O)(=O)c1cc(F)c2c(c1)CCNC2)N1CCCC1
- inhibition [1]: 1%
- inhibition (Homo sapiens [2]): 11%
- inhibition [3]: -7%
- inhibition [4]: 14%
- inhibition [5]: -4%
- inhibition [6]: 0%
- inhibition [7]: -7%
- inhibition [8]: 15%
- inhibition [9]: 16%
- IC50 [10]: 3.8 µM
- inhibition [11]: 0%
- inhibition [12]: -5%
- inhibition [13]: -1%
- inhibition [14]: -8%
- deltaT [15]: 4 °C
- inhibition [16]: 0%
- inhibition (Homo sapiens [17]): 11%
- inhibition [18]: 10%
- inhibition [19]: 8%
- logD [20]: 2.3
- inhibition [21]: -8%
- inhibition [22]: -6%
- inhibition [23]: 12%
- inhibition (Homo sapiens [24]): 5%
- inhibition (Homo sapiens [25]): -1%
- inhibition [26]: 5%
- inhibition [27]: 61%
- inhibition [28]: 1%
- inhibition [29]: 43%
- IC50 (Motilin receptor): 7.2 µM
- inhibition (Homo sapiens [30]): 49%
- inhibition [31]: 15%
- inhibition at 10 µM [32]: 4%
- inhibition [33]: -5%
- inhibition [34]: 10%
- inhibition (Homo sapiens [35]): 11%
- IC50 [36]: 1.2 µM
- inhibition [37]: 1%
- IC50 [38]: 8.1 µM
- inhibition [39]: 1%
